Reference: publication PMC11551477 (Pharmacology Research & Perspectives, 2024)
Like-named read-outs stand apart in the source and are kept apart here.

What was measured:
[1] = Integrated PopPK analysis; format: in vivo, human (Japanese pediatric patients and adult population)
Method in brief: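 Plasma concentrations (2611 samples, 142 Japanese subjects) were pooled from six oral-dosing studies: pediatric patients aged 6–18 y on once-daily doses for 52 weeks, healthy adult males, and fed adults with normal, mild or moderately impaired renal function. Assays were LC–MS/MS (LLOQ 0.5 ng/mL) or HPLC (LLOQ 4 ng/mL). Points with |CWRES| >6 were excluded. Model: linear two-compartment, first-order absorption with lag and first-order elimination. Covariate selection was forward (p<.05) then backward (p<.01), with condition number ≤1000. Evaluation used bootstrap and pc-VPC.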

[2] = tested on: plasma protein (mainly albumin); conditions: binds mainly to albumin; cited from earlier work
[3] = healthy Japanese adult males, NCA; cited from earlier work
[4] = 20 mg repeated, fed, NCA, cited from earlier work
[5] = tested on: hyperuricemia including gout; conditions: pediatric patients weighing <40 kg and ≥40 kg; cited from earlier work
[6] = standard NCA analysis; cited from earlier work
[7] = cited from earlier work
[8] = Post hoc estimates of steady-state PK parameters from the PopPK final model; format: in vivo, human (Japanese pediatric patients and adult population); conditions: for CLss/F (apparent total body clearance at steady state) / Dose‐normalized AUCτ,ss / Dose‐normalized C max,ss: fed, mean ± SD
Method in brief: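 Steady-state parameters were derived by post hoc estimation from the final PopPK model, assuming each study's dose given once daily to fed subjects. Pediatric estimates used the original maintenance doses: 20 mg for <40 kg and 40 mg for ≥40 kg. CL/F was also expressed per body weight. Outputs were CLss/F, Cmax,ss and AUCτ,ss, compared with the adult population.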

[9] = cited from earlier work; remark: listed apart in the source
[10] = fed vs fasted, present PopPK analysis
[11] = final PopPK model, fixed effect
[12] = mild dysfunction group (CLCr-based)
[13] = moderate renal dysfunction group (CLCr-based)
[14] = adult population (n = 113), 10–160 mg once daily
[15] = pediatric patients <40 kg (n = 10), 20 mg once daily
[16] = pediatric patients weighing <40 kg vs adult population
[17] = pediatric patients weighing ≥40 kg vs adult population
[18] = pediatric patients ≥40 kg (n = 19), 40 mg once daily

For `Cc1nc(-c2ccc(OCC(C)C)c(C#N)c2)sc1C(=O)O` [febuxostat], the “Between-subject variability of CL/F, CV (%)” value ([1]; CV = SQRT(EXP(ω^2)–1) × 100) was 26.2%, the “Between-subject variability of Ka, CV (%)” value ([1]; CV = SQRT(EXP(ω^2)–1) × 100) was 306.3% and the “Between-subject variability of Q/F, CV (%)” value ([1]; CV = SQRT(EXP(ω^2)–1) × 100) was 71.3%. For the same compound, the “Between-subject variability of V2/F, CV (%)” value ([1]; CV = SQRT(EXP(ω^2)–1) × 100) was 25.7%, the “Between-subject variability of V3/F, CV (%)” value ([1]; CV = SQRT(EXP(ω^2)–1) × 100) was 54.4% and the “Residual variability, CV (%)” value ([1]; CV = σ × 100) was 36.9%. The “ALAG1, Bootstrap Median” value ([1]; bootstrap, 1000 simulations) was 0.438 h, the “ALAG1, Bootstrap parameter estimate Mean ± SE” value ([1]; bootstrap, 1000 simulations) was 0.441 ± 0.0210 h and the “CL/F, Bootstrap Median” value ([1]; bootstrap, 1000 simulations) was 6.52 L/h. For the same compound, the “CL/F, Bootstrap parameter estimate Mean ± SE” value ([1]; bootstrap, 1000 simulations) was 6.52 ± 0.197 L/h, the “CLEGFR, Bootstrap Median” value ([1]; bootstrap, 1000 simulations) was 0.326 and the “CLEGFR, Bootstrap parameter estimate Mean ± SE” value ([1]; bootstrap, 1000 simulations) was 0.326 ± 0.0586. The “CLWGT, Bootstrap Median” value ([1]; bootstrap, 1000 simulations) was 0.580, the “CLWGT, Bootstrap parameter estimate Mean ± SE” value ([1]; bootstrap, 1000 simulations) was 0.589 ± 0.130 and the “F1 (FED), Bootstrap Median” value ([1]; bootstrap, 1000 simulations) was 0.839. The “F1 (FED), Bootstrap parameter estimate Mean ± SE” value ([1]; bootstrap, 1000 simulations) was 0.838 ± 0.0274, the “Ka, Bootstrap Median” value ([1]; bootstrap, 1000 simulations) was 3.51 h⁻¹ and the “Ka, Bootstrap parameter estimate Mean ± SE” value ([1]; bootstrap, 1000 simulations) was 4.24 ± 2.78 h⁻¹. For the same compound, the “Q/F, Bootstrap Median” value ([1]; bootstrap, 1000 simulations) was 1.79 L/h, the “Q/F, Bootstrap parameter estimate Mean ± SE” value ([1]; bootstrap, 1000 simulations) was 1.78 ± 0.127 L/h and the “V2/F, Bootstrap Median” value ([1]; bootstrap, 1000 simulations) was 19.4 L. For the same compound, the “V2/F, Bootstrap parameter estimate Mean ± SE” value ([1]; bootstrap, 1000 simulations) was 19.4 ± 0.792 L, the “V3/F, Bootstrap Median” value ([1]; bootstrap, 1000 simulations) was 15.6 L and the “V3/F, Bootstrap parameter estimate Mean ± SE” value ([1]; bootstrap, 1000 simulations) was 15.5 ± 0.822 L. For the same compound, the “σ ^2, Bootstrap Median” value ([1]; bootstrap, 1000 simulations) was 0.135, the “σ ^2, Bootstrap parameter estimate Mean ± SE” value ([1]; bootstrap, 1000 simulations) was 0.135 ± 0.00823 and the “ω Ka ^2, Bootstrap Median” value ([1]; bootstrap, 1000 simulations) was 2.37. For the same compound, the “ω Ka ^2, Bootstrap parameter estimate Mean ± SE” value ([1]; bootstrap, 1000 simulations) was 2.60 ± 0.908, the “ω Q/F ^2, Bootstrap Median” value ([1]; bootstrap, 1000 simulations) was 0.409 and the “ω Q/F ^2, Bootstrap parameter estimate Mean ± SE” value ([1]; bootstrap, 1000 simulations) was 0.414 ± 0.0686. The “ω Q/F‐V3/F ^2, Bootstrap Median” value ([1]; bootstrap, 1000 simulations) was 0.302, the “ω Q/F‐V3/F ^2, Bootstrap parameter estimate Mean ± SE” value ([1]; bootstrap, 1000 simulations) was 0.304 ± 0.0507 and the “ω V2/F ^2, Bootstrap Median” value ([1]; bootstrap, 1000 simulations) was 0.0633. For the same compound, the “ω V2/F ^2, Bootstrap parameter estimate Mean ± SE” value ([1]; bootstrap, 1000 simulations) was 0.0648 ± 0.0188, the “ω V3/F ^2, Bootstrap Median” value ([1]; bootstrap, 1000 simulations) was 0.251 and the “ω V3/F ^2, Bootstrap parameter estimate Mean ± SE” value ([1]; bootstrap, 1000 simulations) was 0.254 ± 0.0511. For the same compound, the “Reduction of AUCτ,ss in the fed group” value [1, 10] was 16.2%, the “Reduction of C max,ss in the fed group” value [1, 10] was 16.2% and the “Reduction of relative bioavailability in the fed group” value [1, 10] was 16.2%. For the same compound, the “σ ^2 (exponential error), residual variability, Estimate” value ([1]; final PopPK model) was 0.136, the “ω CL/F‐V2/F ^2 (covariance, correlation variability), Estimate” value ([1]; final PopPK model) was 0.0483 and the “ω Ka ^2 (between-subject variability), Estimate” value ([1]; final PopPK model) was 2.34. The “ω Q/F ^2 (between-subject variability), Estimate” value ([1]; final PopPK model) was 0.411, the “ω Q/F‐V3/F ^2 (covariance, correlation variability), Estimate” value ([1]; final PopPK model) was 0.307 and the “ω V2/F ^2 (between-subject variability), Estimate” value ([1]; final PopPK model) was 0.0638. The “ω V3/F ^2 (between-subject variability), Estimate” value ([1]; final PopPK model) was 0.259, the “ω CL/F ^2 (between-subject variability), Estimate” value ([1]; final PopPK model, exponential error model) was 0.0662 and the “ALAG1 (absorption lag time), Estimate” value [1, 11] was 0.437 h. The “Ka (first-order absorption rate constant), Estimate” value [1, 11] was 3.43 h⁻¹, the “CLWGT (covariate for effect of body weight on CL/F), Estimate” value ([1]; final PopPK model, power function exponent, centered at 60.6 kg) was 0.584 and the “CLEGFR (covariate for effect of eGFR on CL/F), Estimate” value ([1]; final PopPK model, power function exponent, centered at 98.6 mL/min/1.73 m^2) was 0.324. The Vd/F ([1]; human, plasma, oral) was 19.4 L, the “Plasma protein binding rate” value [2] was “approximately 99%” and the “AUCinf lower in the fed group than in the fasted group” value [3] was 18%. The “C max lower in the fed group than in the fasted group” value [3] was 28%, the “Increase of AUCτ,ss vs normal renal function group” value [4, 12] was 52.5% and the “Steady‐state plasma C max,ss vs normal renal function group” value [4, 12] was “did not differ noticeably”. The “Increase of AUCτ,ss vs normal renal function group” value [4, 13] was 67.6%, the “Increase of C max,ss vs normal renal function group” value [4, 13] was 25.5% and the “Efficacy in pediatric patients compared with adults” value [5] was “as effective”. The “Tolerability in pediatric patients compared with adults” value [5] was “well tolerated”, the “Effect of sex on PK” value [6] was “no notable effect” and the “Eliminated as unchanged drug through the urine” value [7] was under 5%. The “CLss/F (apparent total body clearance at steady state)” value [8, 14] was 8.27 ± 2.00 L/h, the “Dose‐normalized AUCτ,ss” value [8, 14] was 128 ± 32 ng·h/mL/mg and the “Dose‐normalized C max,ss” value [8, 14] was 30.2 ± 10.6 ng/mL/mg. The “CL/F adjusted by body weight (post hoc estimate), males vs females” value ([8]; children or adults, Figure S2) was “no clear difference”, the “CLss/F (apparent total body clearance at steady state)” value [8, 15] was 4.28 ± 1.20 L/h and the “Dose‐normalized AUCτ,ss” value [8, 15] was 251 ± 72 ng·h/mL/mg. The “Dose‐normalized C max,ss” value [8, 15] was 42.7 ± 7.6 ng/mL/mg, the “CLss/F relative to the adult population” value [8, 16] was 0.52 fold and the “Dose‐normalized AUCτ,ss relative to the adult population” value [8, 16] was 1.96 fold. For the same compound, the “Dose‐normalized C max,ss relative to the adult population” value [8, 16] was 1.41 fold, the “CLss/F relative to the adult population” value [8, 17] was 0.80 fold and the “Dose‐normalized AUCτ,ss relative to the adult population” value [8, 17] was 1.38 fold. The “Dose‐normalized C max,ss relative to the adult population” value [8, 17] was 1.18 fold, the “CLss/F (apparent total body clearance at steady state)” value [8, 18] was 6.59 ± 2.45 L/h and the “Dose‐normalized AUCτ,ss” value [8, 18] was 176 ± 75 ng·h/mL/mg. The “Dose‐normalized C max,ss” value [8, 18] was 35.7 ± 10.4 ng/mL/mg and the “Solubility (in words)” value [9] was “poorly soluble”.
